What was measured:
CEM cells [1] = assay: Mitochondrial membrane potential; assay type: cell-based, human
Procedure, shortened: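 CEM cells grown in RPMI with 10% heat-inactivated FBS at 37 °C, 5% CO2, then given 1 µM final test compound for 6 and 8 h. Stained with JC-1 (MitoProbe) per kit protocol: red aggregates mean polarized mitochondria, green monomers mean depolarized. Green cells scored by flow cytometry, about 10,000 events per sample. Controls were 50 µM CCCP, 1% v/v DMSO and untreated cells. Triplicates, mean ± standard deviation; two-tailed paired t-test.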

caspase-3 = assay: Live-cell detection of intracellular caspase-3 activation; assay type: cell-based, human; conditions: CEM cells, 1 µM, 8 h
Procedure, shortened: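 CEM cells in RPMI with 10% heat-inactivated FBS and penicillin/streptomycin, 37 °C, 5% CO2, seeded at 50,000 per well. Exposed to 1 µM test compound (DMSO dilutions) for 8 h, then labelled with fluorogenic NucView 488 caspase-3/7 live-cell substrate. Green-positive cells counted by flow cytometry, about 10,000 events per sample. Controls were 50 µM CCCP, 1% v/v DMSO and untreated cells. Mean ± standard deviation; two-tailed paired t-test.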

CEM cells [2] = assay: Annexin V/PI apoptosis/necrosis assay; assay type: cell-based, human; conditions: 72 h
Procedure, shortened: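 CEM cells in RPMI/10% heat-inactivated FBS, 50,000 per well, rested 1 h, then dosed from DMSO dilutions; 72 h, 37 °C, 5% CO2. Collected on ice, annexin V-FITC/PI in binding buffer 15 min on ice, dark; ~10,000 events by flow. Apoptotic = early+late annexin-positive; PI-only = necrotic. Controls: untreated, 1% DMSO, 1 mM H2O2. Four wells; three independent experiments.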

[3] = Solubility observation in cell culture medium; assay type: physicochemical; conditions: cell culture medium (aqueous environment)

## N#CC(C#N)=NNc1cccc(Cl)c1 [CCCP, carbonyl cyanide 3-chlorophenylhydrazone, reference compound]
CEM cells [1]; 50 µM, positive control
  mitochondrial depolarization (JC-1 green signal): strongly induced mitochondrial depolarization

## CCCCCCCCCCCC(=O)c1cc(O)c2ccccc2c1O [Compound 3, 2-Dodecanoyl-1,4-naphthohydroquinone]
caspase-3
  caspase-3 activation: has a tendency to induce cytotoxicity via caspase-3 activation
CEM cells [2]; 10 µM
  apoptosis (annexin V-FITC positive cells, early + late): 95.35%
  mode of cell death (apoptosis vs necrosis): preferentially induce cell death via apoptosis
CEM cells [1]; 1 µM, 6 and 8 h
  mitochondrial depolarization (JC-1 green signal): induced a significant increase in mitochondrial depolarization from 6 to 8 h

## CCC(=O)c1cc(O)c2ccccc2c1O [Compound 4, 2-Propanoyl-1,4-naphthohydroquinone]
[3]
  solubility in cell culture medium: generated insoluble crystals when added to the cell culture medium

## C/C=C/C(=O)c1cc(O)c2ccccc2c1O [Compound 7, 2-Crotonyl-1,4-naphthohydroquinone]
CEM cells [2]; 50 µM
  apoptosis (annexin V-FITC positive cells, early + late): 1.7%
  mode of cell death (apoptosis vs necrosis): elicited a substantial amount of necrosis instead of apoptosis
